Experiment [1] can be described thus: PERK-eIF2a-CHOP pathway stimulators, retested – cell-based, CHO-CHOP luciferase reporter, single concentration, confirmation (AID 463112).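 Also: 0% = DMSO wells and 100% = tunicamycin 10 µg/mL wells.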 As to conditions: CHO-CHOP cells, CHOP-luciferase reporter luminescence; at 10 µM; stronger effect = higher value; percent of tunicamycin response, DMSO as zero. Summed up: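 Assay system: CHO cells stably carrying a CHOP-driven luciferase reporter. Timing: 6 h compound treatment, 37 °C. Detection: luciferase luminescence measured with Steady-Glo reagent. Benchmarks: high control tunicamycin 10 µg/mL, low control DMSO.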

Experiment [2] can be described thus: lowers stimulated NF-kB luciferase signal in Jurkat – cell-based, luminescence, single concentration, T-cell NF-kB inhibitor project, confirmation (AID 435020;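 active = inhibition reaching about 45% at 4 µM in either replicate, limit read from the data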;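 also: plate controls were PMA/ionomycin stimulated DMSO wells for no effect and unstimulated DMSO wells for full effect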). As to conditions: PMA/ionomycin-induced, 16 h, at 4 µM, stronger effect = higher value.
Experiment [3] has as its target Sentrin-specific protease 8 (Homo sapiens) (UniProt Q96LD8). Kind of experiment: human SENP8 peptidase blockers, hit retest – biochemical, luminescence, single concentration, confirmation (AID 488912;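 active = mean inhibition across replicates above about 50%, limit read from the data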). As to conditions: Recombinant SENP8, Z-RLRGG-aminoluciferin luminescence, 60 min; at 12.5 µM; stronger effect = higher value.
Experiment [4] deals with Sentrin-specific protease 6 (Homo sapiens) (UniProt Q9GZR1). Kind of experiment: inhibition of human SENP6 catalytic domain – biochemical, luminescence, single concentration, confirmation (AID 488915;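 active = mean inhibition above about 50% in the one-dose retest, limit read from the data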). As to conditions: recombinant SENP6, Z-RLRGG-aminoluciferin luminescence; at 12.5 µM; stronger effect = higher value.
The target in experiment [5] is Sentrin-specific protease 7 (Homo sapiens) (UniProt Q9BQF6). Description: human SENP7 peptidase blockers, hit retest – biochemical, luminescence, single concentration, confirmation (AID 488917;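 active = mean inhibition above about 50% in the one-dose retest, limit read from the data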). As to conditions: recombinant SENP7, Z-RLRGG-aminoluciferin luminescence, 40 min; at 12.5 µM; stronger effect = higher value.
The target in experiment [6] is Caspase-3 (Homo sapiens) (UniProt P42574). Kind of experiment: human caspase-3 activity blockade, out-of-family – biochemical, single concentration, selectivity assay for SENP inhibitor project, confirmation (AID 488918;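 active = mean inhibition above about 50%, limit read from the data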;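 also: plate controls were enzyme with DMSO for no effect and wells without caspase-3 for full effect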). As to conditions: purified caspase-3, Z-DEVD-aminoluciferin luminescence, 60 min; at 12.5 µM; stronger effect = higher value.
Experiment [7] is described as follows: Ultra-Glo luciferase signal interference – biochemical, single concentration, SENP8 reaction pre-completed, artefact control for SENP inhibitor project, confirmation (AID 488919;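 active = mean inhibition above about 50% when retested at one dose, limit read from the data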;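 also: plate controls were DMSO wells with completed reaction for no effect and substrate without enzyme for full effect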). As to conditions: Pre-incubated SENP8/Z-RLRGG-aminoluciferin, luciferase luminescence interference; at 12.5 µM; stronger effect = higher value.
Experiment [8] deals with Protein Mdm4 (Homo sapiens) + E3 ubiquitin-protein ligase Mdm2 (Homo sapiens) (UniProt O15151+Q00987). Kind of experiment: human Mdm2/MdmX binding disruption – cell-based, luminescence, single concentration, set 2, confirmation (AID 504601;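 active = mean inhibition of the luminescence signal across two replicates at or above 26 percent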). As to conditions: SaOS-2 split-luciferase Mdm2/MdmX complementation, at 8 µM, stronger effect = higher value.
Experiment [9] concerns the target Carboxy-terminal domain RNA polymerase II polypeptide A small phosphatase 1 (Homo sapiens) (UniProt Q9GZU7). Description: SCP1 melting temperature change from compounds – biophysical, differential scanning fluorimetry, orthogonal assay for Scp-1 inhibitor project, confirmation (AID 540329;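 active = substances whose mean melting-temperature shift, as a percentage of the reference inhibitor's shift, reaches about 5.3%, limit read from the data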;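 also: 0% = Tm of DMSO wells and 100% = Tm with sodium orthovanadate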). As to conditions: Recombinant SCP1, Sypro Orange thermal shift Tm; at 40 µM; stronger effect = higher value. Summed up:
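Test system: human Scp-1 phosphatase catalytic domain, residues 76-261. Input: Scp-1 from 10 µM stock. Incubation: Heating 20-95 °C, 0.03 °C/s ramp. Control set: vanadate reference. Buffer or medium: Tris acetate buffer at pH 5.5, with MgCl2 and Tween-20. Detection: differential scanning fluorimetry.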

This is one part of the list. A number with no mark means an inactive call. Calls of active or inactive are those of the source. Rule as the data show it, unless noted: active = activation above about 33%; inactive = the rest.

Sequence of Protein Mdm4 (Homo sapiens) + E3 ubiquitin-protein ligase Mdm2 (Homo sapiens) (O15151 whole entry, looked up, the tested form may be a part): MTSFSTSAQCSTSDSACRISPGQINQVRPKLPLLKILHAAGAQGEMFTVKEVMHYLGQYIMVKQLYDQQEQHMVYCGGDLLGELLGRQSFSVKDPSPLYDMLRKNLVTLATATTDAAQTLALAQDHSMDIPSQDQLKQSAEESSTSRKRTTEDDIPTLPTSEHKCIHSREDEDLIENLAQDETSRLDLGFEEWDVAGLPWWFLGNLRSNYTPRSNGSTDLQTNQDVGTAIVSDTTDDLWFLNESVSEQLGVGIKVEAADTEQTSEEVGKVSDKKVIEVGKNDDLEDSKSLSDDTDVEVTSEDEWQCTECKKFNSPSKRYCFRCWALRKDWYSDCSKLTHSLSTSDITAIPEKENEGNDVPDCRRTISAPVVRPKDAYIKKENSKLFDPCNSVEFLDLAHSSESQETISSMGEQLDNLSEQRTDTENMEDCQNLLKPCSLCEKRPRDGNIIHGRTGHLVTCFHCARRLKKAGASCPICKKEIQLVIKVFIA
Sequence of Protein Mdm4 (Homo sapiens) + E3 ubiquitin-protein ligase Mdm2 (Homo sapiens) (Q00987 whole entry, looked up, the tested form may be a part): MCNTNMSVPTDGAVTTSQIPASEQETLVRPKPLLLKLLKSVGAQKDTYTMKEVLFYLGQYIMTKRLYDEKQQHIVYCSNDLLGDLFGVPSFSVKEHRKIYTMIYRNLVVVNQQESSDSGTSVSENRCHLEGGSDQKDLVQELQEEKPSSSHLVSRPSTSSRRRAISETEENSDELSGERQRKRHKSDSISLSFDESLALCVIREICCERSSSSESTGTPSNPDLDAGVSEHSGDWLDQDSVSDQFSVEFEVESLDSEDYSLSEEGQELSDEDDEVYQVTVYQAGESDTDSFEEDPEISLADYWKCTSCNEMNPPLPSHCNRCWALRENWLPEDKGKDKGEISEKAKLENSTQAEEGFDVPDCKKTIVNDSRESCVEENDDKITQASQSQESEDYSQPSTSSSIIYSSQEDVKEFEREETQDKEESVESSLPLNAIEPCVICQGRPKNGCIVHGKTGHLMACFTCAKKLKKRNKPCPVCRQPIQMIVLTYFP
Sequence of Sentrin-specific protease 6 (Homo sapiens) (Q9GZR1 628-1112 limits assumed): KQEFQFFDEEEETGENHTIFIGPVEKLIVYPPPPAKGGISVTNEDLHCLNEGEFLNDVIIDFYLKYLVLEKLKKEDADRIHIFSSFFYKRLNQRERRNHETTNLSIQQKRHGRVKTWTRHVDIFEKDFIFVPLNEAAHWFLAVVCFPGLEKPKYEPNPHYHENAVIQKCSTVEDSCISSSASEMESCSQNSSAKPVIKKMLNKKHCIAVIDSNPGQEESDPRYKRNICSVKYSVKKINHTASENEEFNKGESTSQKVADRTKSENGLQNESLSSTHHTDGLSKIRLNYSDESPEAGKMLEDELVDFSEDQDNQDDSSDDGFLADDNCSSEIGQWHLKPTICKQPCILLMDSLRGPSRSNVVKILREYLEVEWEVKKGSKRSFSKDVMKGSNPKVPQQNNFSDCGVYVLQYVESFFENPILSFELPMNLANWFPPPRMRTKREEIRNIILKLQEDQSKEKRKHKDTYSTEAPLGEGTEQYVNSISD
Sequence of Sentrin-specific protease 7 (Homo sapiens) (Q9BQF6 706-1050 limits assumed): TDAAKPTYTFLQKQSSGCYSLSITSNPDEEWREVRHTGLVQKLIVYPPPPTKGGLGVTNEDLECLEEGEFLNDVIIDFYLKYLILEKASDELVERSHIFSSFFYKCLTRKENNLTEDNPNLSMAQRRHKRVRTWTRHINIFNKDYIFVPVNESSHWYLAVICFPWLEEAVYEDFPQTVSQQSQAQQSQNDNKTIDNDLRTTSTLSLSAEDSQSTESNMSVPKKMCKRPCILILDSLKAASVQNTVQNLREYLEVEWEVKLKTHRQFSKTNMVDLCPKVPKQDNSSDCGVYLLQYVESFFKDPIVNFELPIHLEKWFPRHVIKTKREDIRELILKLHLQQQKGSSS
Sequence of Carboxy-terminal domain RNA polymerase II polypeptide A small phosphatase 1 (Homo sapiens) (Q9GZU7 76-261 limits assumed): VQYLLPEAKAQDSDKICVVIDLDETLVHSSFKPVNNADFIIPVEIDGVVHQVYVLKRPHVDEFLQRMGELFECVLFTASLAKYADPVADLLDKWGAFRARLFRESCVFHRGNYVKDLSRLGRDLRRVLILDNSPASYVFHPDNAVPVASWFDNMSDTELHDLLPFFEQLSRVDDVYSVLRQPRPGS
Sequence of Sentrin-specific protease 8 (Homo sapiens) (Q96LD8 whole entry, looked up, the tested form may be a part): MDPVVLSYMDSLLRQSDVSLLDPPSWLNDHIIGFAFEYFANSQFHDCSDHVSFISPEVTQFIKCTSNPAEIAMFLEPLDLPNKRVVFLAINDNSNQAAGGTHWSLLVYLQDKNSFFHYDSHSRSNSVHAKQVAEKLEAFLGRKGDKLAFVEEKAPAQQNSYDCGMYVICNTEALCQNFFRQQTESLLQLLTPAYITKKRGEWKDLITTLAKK
Sequence of Caspase-3 (Homo sapiens) (P42574 28-227 limits assumed): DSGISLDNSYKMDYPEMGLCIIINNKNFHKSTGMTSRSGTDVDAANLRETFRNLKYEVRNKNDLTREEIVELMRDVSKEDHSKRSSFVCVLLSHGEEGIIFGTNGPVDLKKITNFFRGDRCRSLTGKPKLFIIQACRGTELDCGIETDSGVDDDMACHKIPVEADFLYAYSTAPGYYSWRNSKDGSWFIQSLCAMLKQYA

`COCCNc1nc(-n2nc(C)cc2C)nc2sc3c(c12)CCCC3`: the activation in experiment [1] was 8.5%.
Take `O=c1oc2ccccc2cc1-c1cn(-c2ccccc2)c(=S)[nH]1`: the inhibition in experiment [2] was 80.8% (active); in experiment [3], 39.3%; in [4] it was 47.9%; in experiment [5], 81.7% (active); in experiment [6] it was 81.8% (active); in [7], 19.1%. Besides, the inhibition in [8] is 92% (active).
Regarding `O=C(NCCc1ccc(Cl)cc1)c1cccc(N2CCCC2=O)c1`, the activation in [1] is 1.95%.
Turning to `N/C(=N\OC(=O)N1c2ccccc2Sc2ccccc21)c1ccc(Br)cc1`, the inhibition in [2] is 6.45%. Besides, the thermal shift relative to vanadate control in experiment [9] was -22.1%.
Regarding `COc1ccc2cc1Oc1ccc(cc1)C[C@H]1c3cc(c(OC)cc3CCN1C)Oc1c(O)c(OC)cc3c1[C@H](C2)N(C)CC3`, the inhibition in [2] was 16.9%; in [8], 104% (active).
For `CC(C)(C)C(=O)OCc1nc(-c2ccc(O)c(O)c2)cs1`, the activation in experiment [1] was 144% (active).
With `Cc1cc(N/N=C\c2ccc(Br)cc2)nc(-n2nc(C)cc2C)n1`, the activation in experiment [1] was 12.3%.

The values above are taken from PubChem BioAssay.
